Screening results deposited in PubChem BioAssay by several laboratories.
Hsp70 activator – Hsp70 transcriptional activators, primary screen, cell-based, HeLa, Hsp70 promoter luciferase, luminescence, 10 µM. HeLa Hsp70 promoter luciferase reporter; scaled: vehicle 0, proteasome-inhibitor control 100%. activation, % at 10 µM. 200,000 tested, 0.04% active. AID 1203, 2008;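 active means activation above the mean across all tested compounds plus 3 SD, cutoff set per campaign, cut at about 5.5% in these data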;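 further: 100% = MG132 at 30 µM as the positive control and 0% = DMSO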
Rad51 HR inh – human RAD51 strand exchange inhibitors, primary screen, biochemical, fluorescence. DNA repair protein RAD51 homolog 1 (Homo sapiens), Q06609. hRad51 DNA strand exchange, fluorescence dequenching. inhibition, % at 10 µM. 200,000 tested, 0.085% active;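 active means inhibition above 40% at the single screening dose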;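 further: 0% = DMSO control wells and 100% = blanks with heterologous ssDNA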
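System: human Rad51 nucleoprotein filaments preassembled on unlabelled ssDNA. Reagent: labelled 47-mer dsDNA for strand exchange. Schedule: 30-min compound preincubation and 15-min exchange, both room temperature. Measured by: FRET fluorescence dequenching, excitation 485 nm, emission 520 nm. Read-out: Fluorescence-based percent inhibition, control- and blank-normalised. Benchmarks: plate controls and plate blanks.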
HSF-1 act – HSF-1 activators, primary screen, NIH3T3-HGL cells, MG132 stress, luminescence, single point | NIH3T3-HGL HSF-1 luciferase reporter, 8 h; 100% = twice DMSO control signal | activation, % at 9 µM | 300,000 tested, 1.7% active;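 active means mean replicate activation of at least 50% with a set share of replicates each reaching 50%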;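 further: 0% = median of the neutral control wells and 100% = twice that signal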
HSV replic up – enhancers of HSV replication in host cells, fold increase, host cell viability; HSV replication augmentation in cells; maximum fold increase; 220,000 tested, 0.005% active; in the data active means maximum fold increase above about 1.5; tested in PC3 cells
HSF1 inhib – HSF1 inhibitors in luciferase reporter cells, primary screen, cell-based, NIH3T3, luminescence | NIH3T3-HGL HSE-luciferase, MG132-induced, luminescence 8 h; stronger effect = lower value | 300,000 tested, 0.77% active | activity change, negative = inhibition, % at 7.5 µM (by protocol);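 active means more than half of replicate wells show activity change below -50%, luminescence cut by over half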;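 further: luciferase reports HSF-1 transcriptional activity via heat shock element; 0% = median of DMSO wells and -100% = zero luminescence signal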
MDM2 E3 inh – MDM2-luciferase reporter signal enhancers, primary screen, MDM2 E3 ligase inhibitor project, cell-based, luminescence, 1536-well; signal enhancement, % at 5 µM; AID 1230, 2008; 210,000 tested, 0.11% active; E3 ubiquitin-protein ligase Mdm2 (Homo sapiens), Q00987; cell-based MDM2 ubiquitination luciferase reporter, 2 h; 0 = plate control, 100 = twice control, blank-subtracted;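 active means signal enhancement of 30% or more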;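 further: luminescence tracks abundance of the self-degrading MDM2-luciferase fusion protein; higher signal means inhibition of MDM2 E3 ligase activity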
Target sequence (Q00987 whole entry, looked up, the tested form may be a part): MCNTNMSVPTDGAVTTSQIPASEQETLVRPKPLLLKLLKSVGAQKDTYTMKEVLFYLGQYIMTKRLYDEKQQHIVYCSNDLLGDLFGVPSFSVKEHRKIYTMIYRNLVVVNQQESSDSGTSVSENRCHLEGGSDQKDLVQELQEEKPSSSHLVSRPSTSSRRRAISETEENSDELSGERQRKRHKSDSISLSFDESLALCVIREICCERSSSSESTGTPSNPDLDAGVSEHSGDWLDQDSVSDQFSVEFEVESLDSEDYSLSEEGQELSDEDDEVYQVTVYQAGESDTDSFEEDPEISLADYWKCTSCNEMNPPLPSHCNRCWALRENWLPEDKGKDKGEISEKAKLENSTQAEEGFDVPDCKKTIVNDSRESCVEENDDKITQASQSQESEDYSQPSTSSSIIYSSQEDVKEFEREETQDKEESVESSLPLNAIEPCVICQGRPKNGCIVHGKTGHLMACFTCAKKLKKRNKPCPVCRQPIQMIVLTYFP
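system = mammalian cells stably expressing self-ubiquitinating, self-degrading MDM2 E3–luciferase fusion | quantity = 2000 cells per well seeded | incubation = 4 h cell settling then 2 h compound exposure, 37 °C | signal = SteadyLite luminescence, 15 min reagent step | benchmarks = plate control and blank wells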
Active calls of the source: *; i = inactive; / = no result given. Rows were chosen to be rich in hits. Some 2.6% of all compounds tested hit in one or more screens of this group.

SMILES	Hsp70 activator	Rad51 HR inh	HSF-1 act	HSV replic up	HSF1 inhib	MDM2 E3 inh
CCN(c1ccccc1)S(=O)(=O)c1ccc(Cl)c(NC(=O)Nc2ccc(Cl)cc2C#N)c1	0	21	21	i	18	-2
Cc1oc(-c2ccccc2F)nc1CS(=O)(=O)CC(=O)NCCCN1CCN(C)CC1	/	/	148*	/	100	/
COc1ccc(/C(N)=N/OC(=O)/C=C/c2ccccc2)cc1	0	14	54*	i	35	-20
OCC(O)[C@@H](O[C@H]1O[C@H](CO)[C@@H](O)[C@H](O)[C@H]1O)[C@H](O)[C@@H](O)CO (some centres not stated)	/	/	-48	/	-32	/
CCc1ccc(CNC(=O)CCCC(=O)n2nc(C)c3ccccc32)cc1	/	/	3	/	-1	/
CCOC(=O)c1c(-c2ccccc2)oc2ccc(OCC(O)CN(C)C)cc12 (configuration not stated)	/	/	19	/	-1	/
CC(C)c1ccc(O)c(NC(=O)c2cccnc2)c1	0	-7	-16	i	4	-31
CCN1C=CC(=C2C(=O)c3ccccc3C2=O)C=C1	-1	-2	-79	i	-76*	-97
O=C(Nc1ccc(F)cc1)c1ccc(=O)[nH]n1	/	/	-74	/	-71*	/
CCc1nn(C(C)C(=O)NCCc2ccccc2)c(=O)c2cc3occc3n12 (configuration not stated)	/	/	-13	/	-7	/
Cc1cc(C)n(C(C)CNC(=O)c2ccc3c(c2)OCO3)n1 (configuration not stated)	/	/	32	/	-3	/
CCOc1cc(CNCC2CCCN2CC)cc(Cl)c1OC (configuration not stated)	0	4	-81	i	-74*	-11
COCCN(C(=S)Nc1ccc(Cl)cc1OC)C1CCN(C(C)=O)CC1	/	6	-5	i	3	/
COc1ccc(Cn2c(C3CC3)nc3ccc(NC(=O)C4CC4)cc3c2=O)cc1	0	1	70*	i	49	-8
Cc1ccc(-c2cn3cccc(C)c3n2)cc1	0	-4	78*	i	38	-40
COC(=O)/C(=C/c1ccc2c(c1)c1ccccc1n2C)NC(=O)c1ccccc1	0	-4	73*	i	31	-9
COC(=O)c1ccc(COc2ccccc2/C=C(\C#N)C(=O)Nc2c(C)cccc2C)cc1	0	/	148*	i	126	7
O=C(CCCn1c(=S)[nH]c2ccc(Br)cc2c1=O)NCC1CCCO1 (configuration not stated)	0	-9	72*	i	25	-21
O=[N+]([O-])c1cccnc1N/N=C/c1ccccc1O	0	0	-43	i	-34	-34
CCOC(=O)c1c(C)[nH]c(C(=O)N/N=C/c2cc([N+](=O)[O-])ccc2O)c1C	/	/	-64	/	-59*	/
O=C(CNC(=O)c1ccccc1Cl)OCC(=O)N1CCc2ccccc21	0	19	55*	i	27	-4
CC(Oc1ccc(Br)cc1)C(=O)Nc1ccc(N2CCOCC2)cc1N1CCOCC1 (configuration not stated)	/	/	3	/	-4	/
COc1ccccc1C(=O)NNC(=O)c1ccccc1[N+](=O)[O-]	0	-11	8	i	-3	-8
O=C(CSc1cccc[n+]1[O-])Nc1ccc([N+](=O)[O-])cc1Cl	0	18	5	i	3	-15
CCc1ccc(OCC(=O)NNC(=O)c2nn(CC)c(=O)c3ccccc23)cc1	0	20	-1	i	-7	-1
CC1C(c2ccccc2)N(C)C(c2ccccc2)C(C)C1(O)C#Cc1ccccc1 (configuration not stated)	0	/	/	i	/	-4
COc1ccc2cc(/C=C/C(=O)N3CCN(CC(=O)N4CCCCCC4)CC3)ccc2c1	/	/	61*	/	22	/
